Experiment [1] relates to Jurkat. Briefly: Inhibition of CD2-CD58 interaction assessed as inhibition of adhesion between Jurkat cells and Caco-2 cells at 90 uM. The format is cell-based. The conditions noted are these: Homo sapiens. The gist of the method: (§1)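 Lymphocyte–epithelial adhesion: peptide added to confluent Caco-2 monolayer (hCD58), then BCECF-labelled Jurkat cells (hCD2). 45 min at 37 °C, nonadherent cells washed off with PBS, bound Jurkat cells lysed with Triton X-100, lysate fluorescence read. Result expressed as % inhibition versus untreated, mean of three independent experiments.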

Experiment [2] has as its system Jurkat (Homo sapiens). The experiment in a line: Inhibition of ICAM1-LFA1 mediated adhesion in Jurkat cells.
Experiment [3] has as its system Erythrocyte. The experiment in a line: Inhibition of CD2-CD58 interaction assessed as inhibition of E-rosette formation between Jurkat cells and sheep RBCs at 200 uM. The format is cell-based. Set-up: Activity: scale not given: the % may be the effect or the level left. An outline of the steps:
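E-rosetting: test peptide added first to AET-treated sheep red blood cells (CD58-expressing), then an equal amount of Jurkat T cells (CD2-expressing). Cells with five or more bound SRBCs scored as rosettes. Read-out is % inhibition of rosette formation versus untreated cells, mean of three independent experiments; anti-CD58 antibody as positive control.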

For experiment [4], the system named is Jurkat. Briefly: Inhibition of CD2-CD58 interaction assessed as inhibition of adhesion between Jurkat cells and Caco-2 cells. The format is cell-based. The conditions noted are these: Homo sapiens, dose or concentration not given here. The gist of the method:
as §1

Molecules are shown by their SMILES. Activity calls are given as the source filed them. No cut-off for these calls is given here. Peptide text beside a SMILES is read from it.

As usually defined, the inhibition is the relative decrease from the control value, in per cent. For the compound `CC[C@H](C)[C@@H]1NC(=O)[C@H](CCCCN)NC(=O)[C@H](N)C(C)(C)SSC[C@H](C(=O)O)NC(=O)[C@H](CO)NC(=O)[C@H]([C@@H](C)CC)NC(=O)[C@H](Cc2ccc(O)cc2)NC(=O)[C@H](CC(=O)O)NC(=O)[C@H]([C@@H](C)O)NC(=O)[C@H]([C@@H](C)CC)NC(=O)[C@H](CC(=O)O)NC(=O)[C@H](CC(=O)O)NC1=O`, the inhibition in experiment [1] amounted to 60%. Further, the outcome in experiment [2] was inactive. For the same compound, the Activity in experiment [3] turned out to be 45%.
As for `CC[C@H](C)[C@@H]1NC(=O)[C@H](CC(=O)O)NC(=O)[C@H](CC(=O)O)NC(=O)[C@H]([C@@H](C)CC)NC(=O)[C@H](CCCCN)NC(=O)[C@H](N)C(C)(C)SSC[C@H](C(=O)O)NC(=O)[C@H](CO)NC(=O)[C@H]([C@@H](C)CC)NC(=O)[C@H](Cc2ccc(O)cc2)NC(=O)[C@H](CC(=O)O)NC(=O)[C@H]([C@@H](C)O)NC(=O)[C@H](CCCCN)NC(=O)[C@H](CC(=O)O)NC1=O`, the inhibition in experiment [3] came to 25%.
Turning to `CC[C@H](C)[C@@H]1NC(=O)[C@H](CC(=O)O)NC(=O)[C@H](CC(=O)O)NC(=O)[C@H](N)C(C)(C)SSC[C@@H](C(=O)O)NC(=O)[C@H](CC(=O)O)NC(=O)[C@H](Cc2ccc(O)cc2)NC(=O)[C@H]([C@@H](C)CC)NC(=O)[C@H](CO)NC(=O)[C@H](C(C)C)NC(=O)[C@H](Cc2c[nH]c3ccccc23)NC(=O)[C@H](CCCCN)NC1=O`, the inhibition in experiment [3] turned out to be 30%.
Regarding `CC[C@H](C)[C@H](N)C(=O)N[C@@H](CC(=O)O)C(=O)N[C@@H](CC(=O)O)C(=O)N[C@H](C(=O)N[C@@H](CCCCN)C(=O)N[C@@H](Cc1c[nH]c2ccccc12)C(=O)N[C@@H](CCC(=O)O)C(=O)N[C@@H](CCCCN)C(=O)N[C@H](C(=O)N[C@@H](CO)C(=O)N[C@H](C(=O)N[C@@H](Cc1ccc(O)cc1)C(=O)N[C@@H](CC(=O)O)C(=O)N[C@H](C(=O)O)[C@@H](C)O)[C@@H](C)CC)C(C)C)[C@@H](C)CC` (H-IDDIKWEKVSIYDT-OH), the inhibition in experiment [4] came to 30%.
On to `CC[C@H](C)[C@@H]1NC(=O)[C@H](CC(=O)O)NC(=O)[C@H](CC(=O)O)NC(=O)[C@H](N)C(C)(C)SSC[C@H](C(=O)O)NC(=O)[C@H](CC(=O)O)NC(=O)[C@H](Cc2ccc(O)cc2)NC(=O)[C@H]([C@@H](C)CC)NC(=O)[C@H](CO)NC(=O)[C@H](C(C)C)NC(=O)[C@H](CCCCN)NC(=O)[C@H](CCC(=O)O)NC(=O)[C@H](Cc2c[nH]c3ccccc23)NC(=O)[C@H](CCCCN)NC1=O`, for which the figures for the inhibition in experiment [1] and in experiment [3] were 50% and 40%, respectively. In experiment [2], the result was inactive.
For the compound `CC[C@H](C)[C@H](NC(=O)[C@H](CC(=O)O)NC(=O)[C@H](CC(=O)O)NC(=O)[C@@H](NC(=O)[C@H](CCCCN)NC(=O)[C@@H](N)Cc1c[nH]c2ccccc12)[C@@H](C)CC)C(=O)N[C@@H](CC(=O)O)C(=O)N[C@@H](CCCCN)C(=O)N[C@H](C(=O)N[C@@H](CC(=O)O)C(=O)N[C@@H](Cc1ccc(O)cc1)C(=O)N[C@H](C(=O)N[C@@H](CO)C(=O)N[C@H](C(=O)O)C(C)C)[C@@H](C)CC)[C@@H](C)O` (H-WKIDDIDKTDYISV-OH), in experiment [3], the inhibition was 15%.
Still for that read-out and setting: the figure for `CC[C@H](C)[C@H](NC(=O)[C@H](CCCCN)NC(=O)[C@@H](N)Cc1c[nH]c2ccccc12)C(=O)N[C@@H](CC(=O)O)C(=O)N[C@@H](CC(=O)O)C(=O)N[C@H](C(=O)N[C@H](C(=O)N[C@@H](CC(=O)O)C(=O)N[C@@H](Cc1ccc(O)cc1)C(=O)N[C@H](C(=O)N[C@@H](CO)C(=O)N[C@H](C(=O)O)C(C)C)[C@@H](C)CC)[C@@H](C)O)[C@@H](C)CC` (H-WKIDDITDYISV-OH) is 35%.

The record behind these values is ChEMBL document CHEMBL1148723, “Structure-based rational design of beta-hairpin peptides from discontinuous epitopes of cluster of differentiation 2 (CD2) protein to modulate cell adhesion interaction” (J Med Chem, 2007).
